Laboratory results taken from ChEMBL document CHEMBL5230177, “Inactivation of myostatin by photooxygenation using functionalized d-peptides” (RSC Med Chem, 2023).
Calls of active or inactive are those of the source. The rule behind the calls is not given here.

Tests used:
[1] = molecular target: Growth/differentiation factor 8 (Homo sapiens) (UniProt O14793); assay: Photo-oxygenation of human recombinant Myostatin expressed in Escherichia coli cells assessed as oxygen adduct formation in myostatin peak fragment 40-54 at 3 uM measured after photoirradiation for 30 mins using LED by MALDI-TOF-MS analysis
In short: (§1)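 Myostatin stock (8 μM in 1 mM HCl) diluted to 1 μM in 10 mM phosphate, pH 7.4. Functionalized peptide (final 3 μM) or methylene blue (final 1 μM) added. Irradiated 30 min with 730 nm LED (14 mW) at room temperature. Then 50 mM DTT reduction (37 °C, 0.5 h), Lys-C digestion (1/20 w/w, 37 °C, 2.5 h), ZipTip desalting, MALDI-TOF MS of fragments.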

[2] = molecular target: Growth/differentiation factor 8 (Homo sapiens) (UniProt O14793); assay: Photo-oxygenation of human recombinant Myostatin expressed in Escherichia coli cells assessed as oxygen adduct formation in myostatin peak fragment 79-90 at 3 uM measured after photoirradiation for 30 mins using LED by MALDI-TOF-MS analysis; in short: as §1
[3] = molecular target: Growth/differentiation factor 8 (Homo sapiens) (UniProt O14793); assay: Photo-oxygenation mediated inactivation of human recombinant Myostatin expressed in Escherichia coli cells assessed as residual activity at 3 nM photoirradiated for 30 mins using LED followed by incubation with luciferase reporter transfected HEK293 cells for 4 hrs by luciferase reporter gene assay; conditions: time 4.5 hrs
In short: (§2)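 Myostatin (1 μM in 10 mM phosphate, pH 7.4, with or without peptide) diluted in serum-free DMEM to 0.6 nM, irradiated at 730 nm for 30 min, then added to HEK293 cells. Cells were transfected 24 h with SBE-luc2P reporter plus TK-Renilla control, then held 8 h in serum/phenol red-free DMEM. Exposure 4 h, PBS wash, dual-luciferase read-out. Triplicate, mean ± s.d. (n = 3), Tukey's test.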

[4] = molecular target: T1, Growth/differentiation factor 8 (Homo sapiens, UniProt O14793); assay: Photo-oxygenation mediated inactivation of human recombinant Myostatin expressed in Escherichia coli cells photoirradiated for 30 mins using LED followed by incubation with luciferase reporter transfected HEK293 cells for 4 hrs by luciferase reporter gene assay; in short: as §2
T1 sequence (O14793 whole entry): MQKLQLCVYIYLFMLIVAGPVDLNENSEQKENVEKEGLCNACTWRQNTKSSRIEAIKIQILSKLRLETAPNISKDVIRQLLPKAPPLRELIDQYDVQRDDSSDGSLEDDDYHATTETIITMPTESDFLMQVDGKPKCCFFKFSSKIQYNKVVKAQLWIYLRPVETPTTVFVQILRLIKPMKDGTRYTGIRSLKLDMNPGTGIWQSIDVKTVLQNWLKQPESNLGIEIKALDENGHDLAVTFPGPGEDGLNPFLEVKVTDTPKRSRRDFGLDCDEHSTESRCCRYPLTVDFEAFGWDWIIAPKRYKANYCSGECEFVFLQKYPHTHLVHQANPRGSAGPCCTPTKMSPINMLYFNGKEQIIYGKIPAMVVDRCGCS

[5] = test system: HEK293; assay: Phototoxicity against human HEK293 cells assessed as reduction in cell viability at 3 uM photoirradiated for 30 mins using LED followed by incubation with compound for 24 hrs by WST-1 assay; type: toxicity, cell-based; conditions: hek293, 24.5 h, time 1470 min
In short: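 HEK293 cells grown in DMEM with 10% FBS and non-essential amino acids at 37 °C, 5% CO2, seeded 2.0×10^4 cells/well. After 48 h, medium switched to serum- and phenol red-free DMEM containing 3 μM peptide or methylene blue. Cells irradiated with LED (λmax 730 nm, 30 min), then incubated 24 h. Viability read by WST-1; Student's t-test.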

[6] = test system: trypsin (Sus scrofa); assay: Stability of the compound assessed as trypsin (porcine pancreas)-mediated drug degradation at 100 uM measured after 3 hrs by MALDI-TOF-MS analysis
[7] = test system: chymotrypsin (Bos taurus); assay: Stability of the compound assessed as chymotrypsin (bovine pancreas)-mediated drug degradation at 100 uM measured after 3 hrs by MALDI-TOF-MS analysis
[8] = molecular target: Amyloid-beta precursor protein (Homo sapiens) (UniProt P05067); assay: Photo-oxygenation of human Amyloid beta (1 to 42) assessed as oxygen adduct formation at 3 uM measured after photoirradiation for 30 mins using LED by MALDI-TOF-MS analysis
In short: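 Aβ1-42 formed in situ from isopeptide stock (250 μM in 0.1% TFA, ultracentrifuged), diluted to 20 μM in 10 mM phosphate, pH 7.4. Functionalized peptide (final 3 μM) or methylene blue (final 1 μM) added. Irradiated with 730 nm LED (14 mW, 3–5 cm) at room temperature. Reduced with 50 mM DTT (37 °C, 0.5 h), Lys-C digested (1/20 w/w, 37 °C, 2.5 h), desalted, analysed by MALDI-TOF MS.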

[9] = molecular target: Growth/differentiation factor 8 (Homo sapiens) (UniProt O14793); assay: Photo-oxygenation of human recombinant Myostatin expressed in Escherichia coli cells assessed as oxygen adduct formation in myostatin peak fragment 55-78 at 3 uM measured after photoirradiation for 30 mins using LED by MALDI-TOF-MS analysis; in short: as §1
[10] = molecular target: Growth/differentiation factor 8 (Homo sapiens) (UniProt O14793); assay: Inactivation of human recombinant Myostatin expressed in Escherichia coli cells at 3 nM incubated with luciferase reporter transfected HEK293 cells for 4 hrs by luciferase reporter gene assay

Amyloid-beta precursor protein (Homo sapiens), sequence (P05067 whole entry): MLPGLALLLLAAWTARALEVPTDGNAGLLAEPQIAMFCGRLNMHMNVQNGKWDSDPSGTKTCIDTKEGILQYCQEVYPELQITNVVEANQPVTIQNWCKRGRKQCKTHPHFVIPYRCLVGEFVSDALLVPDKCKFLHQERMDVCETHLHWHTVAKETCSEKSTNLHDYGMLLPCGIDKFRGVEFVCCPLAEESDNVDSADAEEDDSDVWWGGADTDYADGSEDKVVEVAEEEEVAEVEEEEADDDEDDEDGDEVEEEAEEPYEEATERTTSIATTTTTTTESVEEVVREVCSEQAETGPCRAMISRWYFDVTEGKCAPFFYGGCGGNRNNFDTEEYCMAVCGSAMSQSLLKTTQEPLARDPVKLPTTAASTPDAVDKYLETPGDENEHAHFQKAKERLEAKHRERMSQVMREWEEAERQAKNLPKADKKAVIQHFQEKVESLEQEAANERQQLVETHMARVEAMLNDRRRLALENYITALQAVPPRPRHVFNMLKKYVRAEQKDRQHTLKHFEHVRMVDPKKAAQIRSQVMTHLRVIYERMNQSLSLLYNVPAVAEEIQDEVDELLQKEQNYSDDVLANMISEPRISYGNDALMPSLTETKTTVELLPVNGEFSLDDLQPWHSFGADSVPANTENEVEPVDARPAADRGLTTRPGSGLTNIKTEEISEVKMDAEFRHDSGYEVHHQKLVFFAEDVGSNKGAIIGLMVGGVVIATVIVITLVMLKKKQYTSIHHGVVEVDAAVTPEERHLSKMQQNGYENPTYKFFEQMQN

- Activity [1]: inactive
- Activity [2]: Active
- Activity [3]: 41%
- IC50 [4]: 890 pM
- Stability [6]: Stable
- Stability [7]: Stable
- Activity [8]: inactive
- Activity [9]: Active
- inhibition [10]: inactive
Compound: CC[C@@H](C)[C@@H](NC(=O)[C@@H](CCCNC(=N)N)NC(=O)[C@@H](CCc1ccccc1)NC(=O)[C@H](NC(=O)[C@@H](CCCCN)NC(=O)[C@H](NC(=O)[C@@H](CCCNC(=N)N)NC(=O)[C@H](NC(=O)[C@@H](Cc1ccc2ccccc2c1)NC(=O)[C@@H](CCCNC(=N)N)NC(=O)[C@@H](CCCCN)NC(=O)[C@H](NC(=O)[C@@H](CCCNC(=N)N)NC(=O)[C@@H](CC(C)C)NC(=O)CCc1cn(CCN2CCCc3cc(/C=C/C4=C(Br)C(/C=C/c5cc6c7c(c5)CCCN7CCC6)=[O+][B-](F)(C(F)(F)F)O4)ccc32)nn1)C1CCCCC1)[C@H](C)CC)C1CCCCC1)[C@H](C)CC)C(=O)N[C@H](Cc1ccc(O)cc1)C(=O)N[C@H](CCc1ccccc1)C(N)=O (stereo not given in full)
- Activity [5]: Non-Toxic
